Measurements as given in ChEMBL document CHEMBL4024793, “Development of Stem-Cell-Mobilizing Agents Targeting CXCR4 Receptor for Peripheral Blood Stem Cell Transplantation and Beyond” (J Med Chem, 2018).

How the values were obtained:
[1] = target: C-X-C chemokine receptor type 4 (Homo sapiens, UniProt P61073); test: Displacement of [125I]CXCL12 from human CXCR4 expressed in HEK293 cell membranes after 1.5 hrs by Topcount method
[2] = Acute toxicity in sc dosed C57BL/6 mouse assessed as maximum tolerated dose by measuring mortality; type: organism-based; conditions: in vivo
In short: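 Male C57BL/6 or ICR mice (n = 3/group) dosed subcutaneously with escalating doses, low to high; MTD taken as highest dose giving zero mortality (0/3).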

[3] = Cmax in C57BL/6 mouse at 6 mg/kg, sc measured up to 4 hrs post dose by LC-MS/MS analysis; type: ADME, organism-based; parameters: dose 6 mg/kg, route subcutaneous; conditions: in vivo
In short: (§1)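 Male C57BL/6 mice (23.4–25.4 g), quarantined one week, non-fasted, n = 3; single SC dose of 6 mg/kg in 100% saline. Blood taken by cardiac puncture at 0, 0.03, 0.08, 0.25, 1, 1.5, 2 and 4 h and stored at -80 °C. Plasma analysed by LC–MS/MS; parameters from non-compartmental analysis; mean ± SD.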

[4] = Half life in C57BL/6 mouse at 6 mg/kg, sc measured up to 4 hrs post dose by LC-MS/MS analysis; type: ADME, organism-based; conditions: in vivo; in short: as §1
[5] = AUC (0 to 4 hrs) in C57BL/6 mouse at 6 mg/kg, sc measured up to 4 hrs post dose by LC-MS/MS analysis; type: ADME, organism-based; parameters: dose 6 mg/kg, time < 4 hr, route subcutaneous; conditions: in vivo; in short: as §1

Sequence of C-X-C chemokine receptor type 4 (P61073 whole entry): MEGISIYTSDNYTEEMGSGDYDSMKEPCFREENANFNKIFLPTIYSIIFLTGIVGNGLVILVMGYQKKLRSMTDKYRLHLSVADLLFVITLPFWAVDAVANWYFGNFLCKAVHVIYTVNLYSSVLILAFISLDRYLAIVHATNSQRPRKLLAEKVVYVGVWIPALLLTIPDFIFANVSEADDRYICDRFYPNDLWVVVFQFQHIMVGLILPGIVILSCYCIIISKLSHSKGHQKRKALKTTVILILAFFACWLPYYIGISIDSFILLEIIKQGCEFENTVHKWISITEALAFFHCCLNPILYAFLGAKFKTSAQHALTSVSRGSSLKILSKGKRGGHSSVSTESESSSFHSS

For `Cc1cc(NC2CCN(C(=O)CCCC(=O)O)CC2)nc(NCc2cn(CCCNCCCNC3CCCCC3)nn2)n1`, the IC50 [1] was 158 nM and the MTD [2] was 50 mg/kg.
Compound `CC(C)c1cc(NC2CCNCC2)nc(NCc2cn(CCCNCCCNC3CCCCC3)nn2)n1` has an IC50 [1] of 61.1 nM and an MTD [2] of 10 mg/kg.
Compound `FC(F)(F)c1cc(NC2CCNCC2)nc(NCc2cn(CCCNCCCNC3CCCCC3)nn2)n1` has an IC50 [1] of 860 nM and an MTD [2] of 10 mg/kg.
In the case of `Cc1cc(NC2CCN(C(=O)CCNCP(=O)(O)O)CC2)nc(NCc2cn(CCCNCCCNC3CCCCC3)nn2)n1`, the IC50 [1] is reported as 91.6 nM and the MTD [2] is reported as 100 mg/kg.
In the case of `CCc1cc(NC2CCNCC2)nc(NCc2cn(CCCNCCCNC3CCCCC3)nn2)n1`, the IC50 [1] is reported as 46.8 nM and the MTD [2] is reported as 10 mg/kg.
Compound `Cc1cc(NC2CCN(C(=O)CNCCC(=O)O)CC2)nc(NCc2cn(CCCNCCCNC3CCCCC3)nn2)n1` has an IC50 [1] of 82.6 nM and an MTD [2] of 100 mg/kg.
`Cc1cc(NC2CCN(CCC(=O)O)CC2)nc(NCc2cn(CCCNCCCNC3CCCCC3)nn2)n1` gave an IC50 [1] of 81.8 nM and an MTD [2] of 75 mg/kg.
Work on `c1cc(NC2CCNCC2)nc(NCc2cn(CCCNCCCNC3CCCCC3)nn2)n1` yielded an IC50 [1] of 34.1 nM and an MTD [2] of 10 mg/kg.
In the case of `O=C(O)CNCCC(=O)N1CCC(Nc2ccnc(NCc3cn(CCCNCCCNC4CCCCC4)nn3)n2)CC1`, the IC50 [1] is reported as 399 nM and the MTD [2] is reported as 100 mg/kg.
In the case of `Cc1cc(NC2CCN(C(=O)CCCNCC(=O)O)CC2)nc(NCc2cn(CCCNCCCNC3CCCCC3)nn2)n1`, the IC50 [1] is reported as 88.5 nM and the MTD [2] is reported as 75 mg/kg.
Work on `Cc1cc(NC2CCN(C(=O)CCNCCP(=O)(O)O)CC2)nc(NCc2cn(CCCNCCCNC3CCCCC3)nn2)n1` yielded an IC50 [1] of 147 nM.
In the case of `Cc1cc(NC2CCN(C(=O)CCNCCC(=O)O)CC2)nc(NCc2cn(CCCNCCCNC3CCCCC3)nn2)n1`, the IC50 [1] is reported as 72.2 nM and the MTD [2] is reported as 50 mg/kg.
Work on `Cc1cc(NC2CCN(CCC#N)CC2)nc(NCc2cn(CCCNCCCNC3CCCCC3)nn2)n1` yielded an IC50 [1] of 72.1 nM and an MTD [2] of 20 mg/kg.
`Cc1cc(N(C)C2CCN(C(=O)CCNCC(=O)O)CC2)nc(NCc2cn(CCCNCCCNC3CCCCC3)nn2)n1` showed an IC50 [1] of 97.6 nM and an MTD [2] of 50 mg/kg.
In the case of `Cc1cc(NC2CCNCC2)nc(NCc2cn(CCCNCCCNC3CCCCC3)nn2)n1`, the IC50 [1] is reported as 23.9 nM and the MTD [2] is reported as 10 mg/kg.
Compound `c1cc(CN2CCCNCCNCCCNCC2)ccc1CN1CCCNCCNCCCNCC1` [PLERIXAFOR] has a Cmax [3] of 6200 ng/mL, a half-life [4] of 1.4 h and an AUC(0-t) at 4 h [5] of 7150 ng·h/mL.
Compound `CCCN1CCC(Nc2cc(C)nc(NCc3cn(CCCNCCCNC4CCCCC4)nn3)n2)CC1` has an IC50 [1] of 47.8 nM and an MTD [2] of 10 mg/kg.
In the case of `Cc1cc(NC2CCN(C(=O)CC[C@H](N)C(=O)O)CC2)nc(NCc2cn(CCCNCCCNC3CCCCC3)nn2)n1`, the IC50 [1] is reported as 71.1 nM and the MTD [2] is reported as 50 mg/kg.
For `Clc1cc(NC2CCNCC2)nc(NCc2cn(CCCNCCCNC3CCCCC3)nn2)n1`, the IC50 [1] was 708 nM and the MTD [2] was 10 mg/kg.
In the case of `Cc1cc(NC2CCN(CCCCC(=O)O)CC2)nc(NCc2cn(CCCNCCCNC3CCCCC3)nn2)n1`, the IC50 [1] is reported as 93 nM and the MTD [2] is reported as 75 mg/kg.
Compound `COc1cc(NC2CCNCC2)nc(NCc2cn(CCCNCCCNC3CCCCC3)nn2)n1` has an IC50 [1] of 473 nM and an MTD [2] of 10 mg/kg.
`Cc1cc(NC2CCN(CCC(N)=O)CC2)nc(NCc2cn(CCCNCCCNC3CCCCC3)nn2)n1` gave an IC50 [1] of 25.6 nM and an MTD [2] of 20 mg/kg.
`CCc1cc(NC2CCN(C(=O)CCNCC(=O)O)CC2)nc(NCc2cn(CCCNCCCNC3CCCCC3)nn2)n1` showed an IC50 [1] of 72 nM and an MTD [2] of 50 mg/kg.
